ChEMBL document CHEMBL4673245, “Discovery of AZD9833, a Potent and Orally Bioavailable Selective Estrogen Receptor Degrader and Antagonist” (J Med Chem, 2020)
Values after ≈ are worked out from the molar mass of the structure shown.

What was measured:
[1] = Oral bioavailability in rat at 1 mg/kg; type: ADME, organism-based; conditions: in vivo
Outline: (§1)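 Rat PK: single IV dose 0.5 mg/kg and oral dose 1 mg/kg, formulated in 5% DMSO:95% hydroxypropyl-β-cyclodextrin (30% w/v), dosed at 1 mL/kg IV and 4 mL/kg PO.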

[2] = Fraction absorbed in mouse at 2 mg/kg, iv or 5 mg/kg, po; type: ADME, organism-based; conditions: in vivo, read-out: Fabs
[3] = Clearance in mouse at 2 mg/kg, iv or 5 mg/kg, po; type: ADME, organism-based; conditions: in vivo
[4] = Solubility of compound in phosphate buffer at pH 7.4 using crystalline form of sample; type: physicochemical
[5] = Oral bioavailability in mouse at 5 mg/kg; type: ADME, organism-based; conditions: in vivo
[6] = In vivo antagonist activity at ERalpha in human MCF7 cells xenografted CB17 SCID mouse assessed as decrease in PR expression level at 10 mg/kg, po administered daily via oral gavage for 21 days measured 24 hrs post last dose by Western blot analysis relative to control; type: functional; parameters: scale not given: the % may be the effect or the level left; conditions: time 21 day
[7] = Stability of compound at 60 degC and 75% relative humidity assessed parent compound remaining measured 1 week using amorphous form of sample by chromatographic method; type: physicochemical; conditions: solid sample, time 1 weeks, read-out: Stabilty
Cytochrome P450 1A2 = molecular target: T1, Cytochrome P450 1A2 (Homo sapiens, UniProt P05177); assay: Inhibition of CYP1A2 in human liver microsomes; type: ADME
T1 sequence (P05177 whole entry): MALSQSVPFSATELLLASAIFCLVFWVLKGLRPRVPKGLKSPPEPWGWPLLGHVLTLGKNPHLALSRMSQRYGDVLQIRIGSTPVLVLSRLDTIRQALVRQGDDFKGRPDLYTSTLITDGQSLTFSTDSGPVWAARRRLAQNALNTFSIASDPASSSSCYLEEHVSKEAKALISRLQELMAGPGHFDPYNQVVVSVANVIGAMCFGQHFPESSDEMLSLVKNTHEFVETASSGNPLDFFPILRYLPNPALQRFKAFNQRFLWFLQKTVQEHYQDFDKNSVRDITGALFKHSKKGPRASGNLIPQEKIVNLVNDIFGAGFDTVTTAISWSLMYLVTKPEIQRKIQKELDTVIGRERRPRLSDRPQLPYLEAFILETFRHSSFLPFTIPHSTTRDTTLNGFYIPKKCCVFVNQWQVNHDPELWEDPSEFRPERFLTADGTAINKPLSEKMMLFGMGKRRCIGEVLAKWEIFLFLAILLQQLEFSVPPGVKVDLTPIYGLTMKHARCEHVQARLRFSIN
Outline: (§2)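 High-throughput human liver microsome panel of five CYP isoforms; inhibition reported as IC50.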

Cytochrome P450 3A4 = Cytochrome P450 3A4 (Homo sapiens, UniProt P08684); assay: Inhibition of CYP3A4 in human liver microsomes; type: ADME; outline: as §2
Chain of Cytochrome P450 3A4 (P08684 whole entry): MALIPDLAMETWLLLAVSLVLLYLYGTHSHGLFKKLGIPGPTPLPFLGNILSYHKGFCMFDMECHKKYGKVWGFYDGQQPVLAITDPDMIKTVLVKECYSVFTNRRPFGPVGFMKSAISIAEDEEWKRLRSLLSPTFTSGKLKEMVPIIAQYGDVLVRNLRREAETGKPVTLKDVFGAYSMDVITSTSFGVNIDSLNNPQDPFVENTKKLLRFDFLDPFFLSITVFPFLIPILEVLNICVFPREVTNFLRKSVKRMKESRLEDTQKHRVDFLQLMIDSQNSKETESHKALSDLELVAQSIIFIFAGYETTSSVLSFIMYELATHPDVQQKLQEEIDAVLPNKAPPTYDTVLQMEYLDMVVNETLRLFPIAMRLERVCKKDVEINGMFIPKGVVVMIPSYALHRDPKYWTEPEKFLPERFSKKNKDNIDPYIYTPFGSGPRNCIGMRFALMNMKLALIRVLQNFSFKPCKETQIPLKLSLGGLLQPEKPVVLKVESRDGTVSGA

[8] = Antitumor activity against human […] cells xenografted in CB17 SCID mouse assessed as tumor growth inhibition at 50 mg/kg, po administered daily via oral gavage for 21 days relative to control; type: functional, MCF7; parameters: scale not given: the % may be the effect or the level left; conditions: time 21 day
[9] = Intrinsic clearance in rat hepatocytes assessed per million cells; type: ADME, cell-based, Hepatocyte; conditions: read-out: CLH
Outline: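 Hepatocyte intrinsic clearance measured from DMSO stock in isolated hepatocytes diluted to 1x10⁶ cells/mL; rate expressed as µl/min/10⁶ cells.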

[10] = molecular target: T2, Estrogen receptor (Homo sapiens) (UniProt P03372); assay: Induction of ERalpha degradation in human MCF7 cells assessed as maximum degradation incubated for 18 to 24 hrs by Alexa fluor 488/Hoechst staining based immunofluorescence imaging analysis relative to fulvestrant; type: cell-based; conditions: time lower […], time upper […]
T2 sequence (whole entry): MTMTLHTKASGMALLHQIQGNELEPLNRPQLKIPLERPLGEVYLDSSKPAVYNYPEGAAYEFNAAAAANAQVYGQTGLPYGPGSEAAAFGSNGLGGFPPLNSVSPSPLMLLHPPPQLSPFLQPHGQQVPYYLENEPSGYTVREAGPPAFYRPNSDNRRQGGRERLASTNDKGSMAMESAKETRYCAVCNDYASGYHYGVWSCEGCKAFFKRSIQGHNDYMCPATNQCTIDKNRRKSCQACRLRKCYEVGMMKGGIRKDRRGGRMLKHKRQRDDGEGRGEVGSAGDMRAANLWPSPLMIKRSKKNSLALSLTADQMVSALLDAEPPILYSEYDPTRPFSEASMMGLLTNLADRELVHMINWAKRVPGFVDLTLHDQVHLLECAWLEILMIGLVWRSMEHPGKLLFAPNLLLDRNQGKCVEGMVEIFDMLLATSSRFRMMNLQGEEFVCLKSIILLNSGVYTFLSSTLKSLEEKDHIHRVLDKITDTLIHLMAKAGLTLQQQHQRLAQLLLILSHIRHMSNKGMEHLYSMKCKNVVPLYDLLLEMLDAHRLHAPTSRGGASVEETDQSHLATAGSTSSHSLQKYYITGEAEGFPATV

MCF7 = assay: Antiproliferative activity against human wild-type MCF7 cells assessed as decrease in estradiol-mediated cell viability incubated for 4 to 6 days by SYTOX Green dye based fluorescence assay; type: functional
[11] = Clearance in rat at 0.5 mg/kg, iv or 1 mg/kg, po; type: ADME, organism-based; conditions: in vivo; outline: as §1

bioavailability [1]: 19%
Fa [2]: 50%
clearance [3]: 59 mL/min/kg
solubility thermodynamic [4]: 400 µg/mL (≈ 839 µM)
bioavailability [5]: 16%
remaining at 168 h [7]: 82.4%
IC50 (Cytochrome P450 1A2): > 30000 nM
IC50 (Cytochrome P450 3A4): 2200 nM
hepatocyte CLint [9]: 23 µL/min/1e6 cells
Emax [10]: 99%
clearance [11]: 73 mL/min/kg
Structure (SMILES): C[C@@H]1Cc2c(ccc3[nH]ncc23)[C@@H](c2ccc(NC3CN(CCCF)C3)cn2)N1CC(F)(F)F [CAMIZESTRANT]
Activity [6]: 8.9%
Activity [8]: 53%
IC50 (MCF7): 5.01 nM
